Source: PubChem (several laboratories)
Jurkat NFkB inh – lowers PMA/ionomycin-induced NF-kB signal in Jurkat cells. PMA/ionomycin-induced NF-kB luciferase reporter, luminescence. inhibition, % at 4 µM. hit rate 0.53% among 330,000; in the data active = inhibition above about 50%
NR2E3 ag-1 – activates human NR2E3 receptor. Q9Y5X4. CHO-S Gal4-NCOR/VP16-NR2E3 two-hybrid, luciferase. inhibition of corepressor binding, % at 3.98 µM. hit rate 0.35% among 360,000;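 active = inhibition above the mean of all tested compounds plus 3 SD, cut at about 70% in these data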;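 also: 0% = DMSO with NR2E3 transfected cells and 100% = cells lacking NR2E3 construct; higher means lower luciferase signal from less NR2E3 corepressor binding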
Target sequence (Q9Y5X4 whole entry, looked up, the tested form may be a part): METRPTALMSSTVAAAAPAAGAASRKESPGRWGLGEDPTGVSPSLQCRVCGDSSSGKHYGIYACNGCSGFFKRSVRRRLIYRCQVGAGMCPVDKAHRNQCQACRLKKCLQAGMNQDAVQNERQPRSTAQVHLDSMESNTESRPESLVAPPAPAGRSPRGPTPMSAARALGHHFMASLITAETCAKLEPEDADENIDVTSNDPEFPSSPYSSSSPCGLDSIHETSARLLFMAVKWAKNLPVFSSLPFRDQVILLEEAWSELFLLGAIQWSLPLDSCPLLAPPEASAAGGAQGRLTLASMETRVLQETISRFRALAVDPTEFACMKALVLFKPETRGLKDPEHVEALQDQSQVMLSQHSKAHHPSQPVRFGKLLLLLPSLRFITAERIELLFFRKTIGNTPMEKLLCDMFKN
NR2E3 ag-2 – NR2E3 (human) agonism; Q9Y5X4; inhibition of corepressor binding, % at 4.78 µM; GST-NR2E3/biotin-RetCOR TR-FRET, 1536-well; hit rate 0.12% among 320,000;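 active = percent inhibition above the cutoff of mean plus 3 SD of all tested compounds, set per screening campaign, cut at about 20% in these data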;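 also: 0% = DMSO wells and 100% = biotin wells as full block of FRET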
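System: GST-NR2E3 and biotin-RetCOR proteins; probe or stimulus: 7 nM biotin-RetCOR; doses: compound at 4.8 µM, single dose; schedule: Compound–protein incubation for 5 h at 4 °C; detection: time-resolved FRET; read-out: percent inhibition; controls: biotin wells as high control, 0.6% DMSO wells as low control; format: 1536-well plates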
aDG glyco act – increases alpha dystroglycan glycosylation; Pro5-aDG cells, alpha-DG glycosylation AlphaScreen (IIH6); 0% Pro5, 100% B10-LARGE cell signal; activation, % at 10 µM; hit rate 0.22% among 360,000;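 active = activation of at least 8% versus controls, or a plate z-score of at least 8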;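 also: Pro5 are CHO cells carrying HIG-tagged alpha-DG that lacks glycosylation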
MPTP inh – permeability transition pore inhibition | isolated mouse mitochondria, Ca2+ swelling absorbance, 30 min | inhibition, % at 10 µM | hit rate 1.4% among 360,000;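 active = inhibition of 50% or more, scaled per plate between neutral and stimulator controls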;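 also: 0% = DMSO wells given calcium and 100% = 1 mM EGTA wells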
697 NFkB inh – lowers PMA/ionomycin-induced NF-kB signal in 697 B cells; 697 B-cell NF-kB luciferase reporter, 16 h; inhibition, % at 4 µM; hit rate 0.33% among 330,000; AID 435022; in the data active = inhibition above about 35%
Jurkat NFkB conf – lowers PMA/ionomycin-induced NF-kB signal in Jurkat cells | Jurkat NF-kB luciferase, 16 h | hit rate 27% among 2,700 | inhibition, % at 4 µM | AID 435020 | shares compounds with Jurkat NFkB inh;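 active = inhibition reaching about 45% at 4 µM in either replicate, limit read from the data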;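 also: plate controls were PMA/ionomycin stimulated DMSO wells for no effect and unstimulated DMSO wells for full effect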
Starred values were filed as active, the others as inactive. Sampled rows, rich in hits. Any-hit rate of the full collection: about 2.4%.

Results for N=c1c(C(=O)NCc2ccc(F)cc2)cc2c(=O)n3ccccc3nc2n1Cc1ccco1 ?
Jurkat NFkB inh: 59*; NR2E3 ag-1: -23; NR2E3 ag-2: -2; aDG glyco act: 1; MPTP inh: 0; 697 NFkB inh: -26; Jurkat NFkB conf: 26

What do the screens show for `Cc1nnc(SC(C)C(=O)Nc2nccs2)s1` (stereo not given)?
Jurkat NFkB inh: 12; NR2E3 ag-1: 7; NR2E3 ag-2: 4; aDG glyco act: 0; MPTP inh: 0; 697 NFkB inh: 9

How did CC(N=C1NS(=O)(=O)c2ccccc21)C(=O)NCc1ccc(F)cc1 (stereo not given) do in these assays?
Jurkat NFkB inh: -1; NR2E3 ag-1: -6; aDG glyco act: 0; MPTP inh: 0; 697 NFkB inh: 6

What do the screens show for `COc1ccc([C@H]2CC(=O)C=C(c3cc(C)ccc3OC)C2)cc1`?
Jurkat NFkB inh: 58*; NR2E3 ag-1: -40; NR2E3 ag-2: 0; aDG glyco act: 0; MPTP inh: -2; 697 NFkB inh: -12; Jurkat NFkB conf: 26

How did O=C(/C=C/c1cccc([N+](=O)[O-])c1)n1cnc2ccccc21 do in these assays?
Jurkat NFkB inh: 71*; NR2E3 ag-1: -4; aDG glyco act: -1; MPTP inh: 0; 697 NFkB inh: -43; Jurkat NFkB conf: 40

Results for CCOc1ccc(OCC)c(NC(=O)CN2CCN(c3cccc(C)c3)C(C)C2)c1 (stereo not given) ?
Jurkat NFkB inh: 58*; NR2E3 ag-1: 9; NR2E3 ag-2: 2; aDG glyco act: 0; MPTP inh: 2; 697 NFkB inh: -20; Jurkat NFkB conf: 19

What do the screens show for `C[C@H](CO)N1C[C@H](C)[C@@H](CN(C)S(=O)(=O)c2ccc3ccccc3c2)OCc2cnnn2CCCC1=O`?
NR2E3 ag-1: -16; aDG glyco act: 0; MPTP inh: 0

Results for CCOc1ccccc1NC(=O)CN(c1ccc(OC)cc1)S(=O)(=O)c1c(C)noc1C ?
Jurkat NFkB inh: 65*; NR2E3 ag-1: -38; NR2E3 ag-2: -1; aDG glyco act: 0; MPTP inh: 2; 697 NFkB inh: -44; Jurkat NFkB conf: 44

What do the screens show for `CC(C)c1ccc(C(=O)N(c2ccccn2)C(C)c2ccco2)cc1` (stereo not given)?
Jurkat NFkB inh: -165; NR2E3 ag-1: -24; NR2E3 ag-2: 2; aDG glyco act: 1; MPTP inh: 3; 697 NFkB inh: -46; Jurkat NFkB conf: -78

How did O=C1Nc2cc(C(=O)NCCCN3CCCC3)ccc2S/C1=C\c1ccccc1 do in these assays?
Jurkat NFkB inh: -17; NR2E3 ag-1: -27; NR2E3 ag-2: -4; aDG glyco act: 0; MPTP inh: 8; 697 NFkB inh: -23

Results for Cc1csc2nc(COC(=O)c3ccc(Cl)c([N+](=O)[O-])c3)cc(=O)n12 ?
Jurkat NFkB inh: 53*; NR2E3 ag-1: -4; NR2E3 ag-2: -1; aDG glyco act: 0; MPTP inh: -1; 697 NFkB inh: 24; Jurkat NFkB conf: 26

What do the screens show for `COc1ccc(N2CCN(C(=O)CCN3C(=S)NC(C)(C)CC3C)CC2)cc1` (stereo not given)?
Jurkat NFkB inh: -9; NR2E3 ag-1: -18; NR2E3 ag-2: -1; aDG glyco act: 0; MPTP inh: 0; 697 NFkB inh: -10

How did CC(=O)NCC1CCCN(C(=O)c2ccc(OC3CCN(Cc4ccccn4)CC3)cc2)C1 (stereo not given) do in these assays?
Jurkat NFkB inh: -8; NR2E3 ag-1: -19; NR2E3 ag-2: 2; aDG glyco act: 0; MPTP inh: -1; 697 NFkB inh: -8

How did CCCC[C@@H](CN[C@H](C)CNC)NCC1CCC(C(C)(C)C)CC1 (stereo not given in full) do in these assays?
Jurkat NFkB inh: 53*; NR2E3 ag-2: 3; 697 NFkB inh: 19; Jurkat NFkB conf: 26

Results for CC(=Nc1ccc(C)cc1C)c1sc2ccccc2c1O ?
Jurkat NFkB inh: -203; NR2E3 ag-1: -124; NR2E3 ag-2: 5; aDG glyco act: 0; MPTP inh: 2; 697 NFkB inh: -173; Jurkat NFkB conf: -40

Results for O=C(Nc1ccc2c(c1)OCCO2)c1ccc(Cl)c(Cl)c1 ?
Jurkat NFkB inh: -151; NR2E3 ag-1: -36; NR2E3 ag-2: -3; aDG glyco act: 0; MPTP inh: 0; 697 NFkB inh: -45; Jurkat NFkB conf: -132

What do the screens show for `COc1ccc(/C=N/NC(=O)c2cccnc2)cc1Cn1nc([N+](=O)[O-])c(Br)c1C`?
Jurkat NFkB inh: 52*; NR2E3 ag-2: -5; 697 NFkB inh: -41; Jurkat NFkB conf: 41

Results for CN(Cc1cccs1)C(=O)C1CC(=O)N(Cc2ccccc2)C1 (stereo not given) ?
Jurkat NFkB inh: -4; NR2E3 ag-1: 30; NR2E3 ag-2: 0; aDG glyco act: 0; MPTP inh: 0; 697 NFkB inh: 19

Results for CN(C(=O)c1cccc(NC(=O)Cc2cccc(NC(=O)C3CCN(C(=O)c4ccccc4)CC3)c2)c1)C1CCCC1 ?
NR2E3 ag-1: -26; aDG glyco act: 0; MPTP inh: 0

What do the screens show for `COc1ccccc1N=C1SC(C(=O)Nc2cccc(Cl)c2Cl)C(N)=C1C(N)=O` (stereo not given)?
Jurkat NFkB inh: 58*; NR2E3 ag-1: 11; NR2E3 ag-2: 1; aDG glyco act: 1; MPTP inh: 2; 697 NFkB inh: -16; Jurkat NFkB conf: 0

What do the screens show for `CCN(CCCNC(=O)C1CCC(=O)N1Cc1ccc(C)cc1)c1cccc(C)c1` (stereo not given)?
Jurkat NFkB inh: 57*; NR2E3 ag-1: -11; NR2E3 ag-2: 7; aDG glyco act: 0; MPTP inh: 0; 697 NFkB inh: -7; Jurkat NFkB conf: -26

What do the screens show for `COc1ccc(NC(=O)C(C)N2c3cccc4cccc(c34)S2(=O)=O)cc1` (stereo not given)?
Jurkat NFkB inh: 9; NR2E3 ag-1: 20; NR2E3 ag-2: 2; aDG glyco act: 0; MPTP inh: 0; 697 NFkB inh: 14

What do the screens show for `COc1ccc(NC(=O)c2cccs2)cc1C(=O)N1CCN(c2ccccc2)CC1`?
Jurkat NFkB inh: 52*; NR2E3 ag-1: 5; NR2E3 ag-2: -1; aDG glyco act: 0; MPTP inh: 0; 697 NFkB inh: -21; Jurkat NFkB conf: 13

What do the screens show for `NC(=O)CC(NC(=O)Cc1ccc(Br)cc1)c1ccc(NC2CCCC2)c([N+](=O)[O-])c1` (stereo not given)?
Jurkat NFkB inh: 51*; NR2E3 ag-1: -7; NR2E3 ag-2: 0; aDG glyco act: -1; MPTP inh: 2; 697 NFkB inh: 26; Jurkat NFkB conf: 29

How did COc1cc(C2C(C(=O)c3cccs3)=C(O)C(=O)N2CCN2CCOCC2)cc(OC)c1OC (stereo not given) do in these assays?
Jurkat NFkB inh: 3; NR2E3 ag-1: -20; NR2E3 ag-2: 3; aDG glyco act: 0; MPTP inh: 0; 697 NFkB inh: 21
